From PubChem
In the library only some 1.7% were active in any assay of this set; here they are far more common.
PP1 inh = blocks human PP1-alpha phosphatase, a PP5 counter-screen. AID 2235. 0.9% of 320,000 active. inhibition, % at 6.7 µM. purified PP1alpha, OMFP fluorescence. P62136;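 active = inhibition above the mean inhibition of all tested compounds plus 3 SD, computed separately for each screening campaign, cut at about 15% in these data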
Target sequence (P62136 whole entry, looked up): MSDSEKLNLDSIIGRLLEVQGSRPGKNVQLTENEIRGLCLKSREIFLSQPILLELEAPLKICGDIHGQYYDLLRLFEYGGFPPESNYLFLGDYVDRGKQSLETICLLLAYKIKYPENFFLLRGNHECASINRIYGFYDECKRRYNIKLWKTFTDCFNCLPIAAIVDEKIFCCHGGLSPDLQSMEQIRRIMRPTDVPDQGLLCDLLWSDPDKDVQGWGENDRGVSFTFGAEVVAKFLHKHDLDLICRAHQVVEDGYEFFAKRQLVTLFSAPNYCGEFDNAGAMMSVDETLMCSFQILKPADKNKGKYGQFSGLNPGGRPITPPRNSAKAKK
m5-HT2A agonist = mouse HTR2A agonism via beta-arrestin recruitment; P35363; CHO-K1 mHTR2A beta-arrestin complementation, luminescence; percent of 30 µM serotonin response; activation, % at 7.6 µM; 0.66% of 360,000 active; AID 624169;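 active = activation above a run cutoff, the mean activation of all tested compounds plus 3 SD, cut at about 14% in these data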
PP5 inh = PP5 (human) phosphatase inhibition; P53041; purified PP5c, OMFP substrate fluorescence; inhibition, % at 6.7 µM; 0.18% of 320,000 active; AID 1987;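 active = inhibition above the campaign's mean inhibition across all tested compounds plus 3 SD, cut at about 9.5% in these data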
GASC-1 inh = blocks human GASC-1 demethylase activity; inhibition, % at 2.35 µM; 0.069% of 330,000 active; Q9H3R0; GST-JMJD2C(1-420) H3K9me3 demethylation, DELFIA europium;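 active = more than half of a compound's replicate wells show inhibition beyond 50%, single wells judged on their own value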;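 also: signal counts dimethyl H3K9 product captured on neutravidin plate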
T cell modulator = T cell immune modulators affecting CD8 T cell-vesicle binding; 2C CD8+ T cell-vesicle binding, flow cytometry; stronger effect = lower value; response (vesicle binding), % at 7 µM; 0.068% of 330,000 active;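 active = response, share of CD8 T cells binding vesicles, and their 90th percentile fluorescence all below set limits, cut at about 80% in these data, passing the limit was not always enough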;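 also: values below 100% mean blocked vesicle binding to the CD8+ T cells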
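Assay system: 2C TCR transgenic mouse naive CD8+ T cells, MACS-purified | Read-out: CD8+ gate FL2 mean fluorescence as % of same-row positive control | Signal: High-throughput flow cytometry with anti-B7-1 and anti-CD8 staining | Timing: Binding step 1.5 h, 37 °C, antibody labelling 20 min, ice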
PP5 conf = confirmation of human PP5 phosphatase inhibitors; shares compounds with PP5 inh; Purified PP5, fluorogenic phosphatase substrate, fluorescence; inhibition, % at 6.7 µM; 22% of 460 active; in the data active = inhibition above about 9.5%
PP1 counter 3x = counter-screen for PP5 inhibitors: human PP1 phosphatase inhibition | shares compounds with PP5 inh | 4% of 460 active | inhibition, % at 6.7 µM | PP1 enzyme, fluorescent phosphatase substrate; in the data active = inhibition above about 16%
PP1 inh confirm = confirmation of human PP1 phosphatase inhibitors. purified PP1alpha, OMFP substrate fluorescence. AID 2358. shares compounds with PP1 inh. 52% of 1,900 active. inhibition, % at 6.7 µM;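 active = mean PP1 inhibition above a set limit taken from the earlier primary screen, cut at about 15% in these data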
PP5 counter = inhibits human PP5 phosphatase in PP1 counter-screen; shares compounds with PP1 inh; purified PP5c, OMFP fluorescence; inhibition, % at 6.7 µM; 4% of 1,900 active;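 active = mean PP5 inhibition over triplicate wells above about 9.5% taken from the earlier PP1 screen, limit read from the data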
Each line names hits and unclear results; the compound was inactive in the other large screens (follow-up assays come after a bar, where shown).

COc1ccc(NC(=O)COC(=O)CCCN2C(=O)c3ccccc3C2=O)cc1Cl	none
NC(=O)C1(N2CCCCC2)CCN(C(=S)Nc2cc(F)cc(F)c2)CC1	none
Cc1noc(C)c1-c1nnc(-c2ccc(C(F)(F)F)cc2)o1	none
CCC1(c2ccccc2)NC(=O)N(CC(=O)Nc2cc(S(=O)(=O)N3CCCCC3)ccc2OC(C)C)C1=O (configuration not stated)	PP1 inh 18.3 | PP1 inh confirm inactive | PP5 counter inactive
C#CCOCCOCCOCCNc1nc(N2CCN(C(=O)CCCCCCCCCCNC(=O)[C@H](CCCCN)n3cc(C)nn3)CC2)nc(N2CCN(C(=O)CCCCCCCCCCNC(=O)[C@H](CCCN=C(N)N)n3cc(C[C@@H](C)CC)nn3)CC2)n1	PP1 inh 53 (no result: m5-HT2A agonist, GASC-1 inh) | PP1 inh confirm 50 | PP5 counter inactive
O=C(Nc1ccccc1C(=O)Nc1ccc2c(c1)OCO2)c1ccco1	none
COCC(C)n1c(C)cc(C(=O)COC(=O)c2ccc3ncsc3c2)c1C (configuration not stated)	none
N#Cc1cccc(NC(=O)CSc2sc3c(O)cc(=O)[nH]c3c2C#N)c1	none
CC(Sc1nnc(Cc2cccs2)n1C1CC1)C(=O)NC1CCS(=O)(=O)C1 (configuration not stated)	none (no result: PP1 inh, PP5 inh, GASC-1 inh, T cell modulator)
CCOC(=O)C1=NN(C(=O)Cc2ccccc2)C(O)(C(C)(C)C)C1 (configuration not stated)	none
CC(C)(C)NC(=O)c1ccc(NC(=O)c2ccccc2-c2ccccc2C(=O)O)cc1	PP5 inh 10 | PP5 conf inactive | PP1 counter 3x inactive
Cc1cc(C)nc(-n2nc(C)c3c(=O)[nH]c(C(F)(F)F)nc32)n1	PP1 inh 19 | PP1 inh confirm inactive | PP5 counter inactive
O=C(Cn1cnc(S(=O)(=O)N2CCCCC2)c1)NCc1ccco1	none
CCCCOc1ccc(C(=O)Nc2ccc(N3CCN(C(C)=O)CC3)cc2)cc1	PP5 inh 12, GASC-1 inh 61 | PP5 conf inactive | PP1 counter 3x inactive
C[C@@H](NC(=O)[C@@H]1CCCN1C(=O)[C@@H]1CCCN1C(=O)c1ccccc1)c1ccccc1	none (no result: PP1 inh, PP5 inh, GASC-1 inh, T cell modulator)
COC(=O)c1c(C)[nH]c(-c2csc(N)n2)c1C	none
COC(=O)c1cc(Cl)nc2ccccc12	none
Cc1ccc(-c2cc(C(=O)Nc3ccc(S(=O)(=O)N4CC(C)OC(C)C4)cc3)[nH]n2)c(O)c1 (configuration not stated)	PP1 inh 18.9 | PP1 inh confirm 16.1 | PP5 counter inactive
COc1cc(NS(=O)(=O)c2ccc(NC(=S)NC(=O)/C=C/c3ccc(OC)c(OC)c3)cc2)ncn1	none (no result: T cell modulator)
CCc1sc(NC(=O)C(C)C)nc1-c1ccccc1	none
CC(C)C(=O)Nc1cccc(C(=O)Nc2ccccc2C(=O)O)c1	PP5 inh 10 | PP5 conf inactive | PP1 counter 3x inactive
CC(=O)C1=C(O)C(=O)N(c2cc(C(C)(C)C)on2)C1c1ccc(Br)cc1 (configuration not stated)	PP1 inh 19.6 | PP1 inh confirm 21.6 | PP5 counter inactive
COc1ccc(NC(=S)Nc2ccc3nsnc3c2)cc1	PP5 inh 11.9 | PP5 conf 47.4 | PP1 counter 3x inactive
O=C(O)CCCN1C(=O)C2C3CCC(C3)C2C1=O (configuration not stated)	none (no result: PP1 inh, PP5 inh, GASC-1 inh, T cell modulator)
Cc1ccc(-c2cc(C(=O)NCc3cccs3)no2)cc1	PP5 inh 9.9 | PP5 conf inactive | PP1 counter 3x inactive
Nc1nc(N2CCN(C(c3ccccc3)c3ccccc3)CC2)n[nH]1	none
COc1ccc(OC)c(Nc2cc3ccccc3c(=O)[nH]2)c1	none
Nc1ccc(S(=O)(=O)Nc2nccc(/C=C/c3ccc(Cl)cc3Cl)n2)cc1	PP1 inh 19 | PP1 inh confirm 21 | PP5 counter inactive
CCC(CC)C(=O)Nc1cccc(C(=O)Nc2ccc(S(=O)(=O)Nc3ccc(C)cc3)cc2)c1	PP5 inh 10 | PP5 conf inactive | PP1 counter 3x inactive
Cc1noc(C)c1C(=O)N1CCC1(C)C(=O)NS(=O)(=O)c1cccc(OC(F)F)c1 (configuration not stated)	none (no result: PP1 inh, PP5 inh, GASC-1 inh, T cell modulator)
CC1CCCCN1C(=O)CCNC(=O)Cn1cnc2ccccc2c1=O (configuration not stated)	none
Cc1cccc(OCC(=O)N/N=C/c2sc(=O)n(Cc3cccc(C(=O)O)c3)c2Cl)c1	PP5 inh 13 | PP5 conf inactive | PP1 counter 3x inactive
CCC(CC)C(=O)Nc1cccc(C(=O)Nc2ccc(OC)cc2[N+](=O)[O-])c1	PP5 inh 10 | PP5 conf inactive | PP1 counter 3x inactive
CCN(CC)CCOC(=O)c1ccc(N/C=C(/C#N)c2nc(-c3cccc(OC)c3)cs2)cc1	PP1 inh 53.8 | PP1 inh confirm inactive | PP5 counter inactive
O=C(Nc1ccc(S(=O)(=O)Nc2ncccn2)cc1)C12CC3CC(CC(Cl)(C3)C1)C2	none (no result: PP1 inh, PP5 inh)
NS(=O)(=O)c1ccc(NC2=CC(=O)C(=O)c3ccccc32)cc1	PP5 inh 10.9 | PP5 conf 36.6 | PP1 counter 3x inactive
COc1ccc(Nc2nc(-c3cccs3)nc3ccccc23)c(OC)c1	none
Cc1ccc(-c2csc(Cc3nc(-c4ccc5c(c4)CCC(=O)N5)cs3)n2)cc1	PP1 inh 36 | PP1 inh confirm 16 | PP5 counter inactive
CCOC(=O)C[C@H]1c2ccccc2S(=O)(=O)N1Cc1cccc(C(F)(F)F)c1	none (no result: T cell modulator)
CC(=O)NC1CCCC(NC(C)=O)C1 (configuration not stated)	none (no result: PP1 inh, PP5 inh, GASC-1 inh, T cell modulator)
COc1cnc(-c2ccccn2)nc1Oc1ccccc1	PP1 inh 23 | PP1 inh confirm 17 | PP5 counter inactive
Cc1ccc(OCCN2C(=O)C(=O)c3cc(C)ccc32)cc1	PP1 inh 18.4 | PP1 inh confirm inactive | PP5 counter inactive
Cc1cc(C)c2nc(C)cc(Nc3ccc(C(=O)N4CCOCC4)cc3)c2c1	PP5 inh 11 | PP5 conf inactive | PP1 counter 3x inactive
CC1=C(C(=O)Nc2cc(-c3cccc(F)c3)[nH]n2)C2(CCCCC2)OC1=O	PP5 inh 10 | PP5 conf 15 | PP1 counter 3x inactive
CCC(CC)C(=O)Nc1cccc(C(=O)Nc2ccc(S(N)(=O)=O)cc2)c1	none
CCc1ccc(NC(=O)C2C3CCC(O3)C2C(=O)O)cc1 (configuration not stated)	PP1 inh 74, PP5 inh 80 | PP1 inh confirm 18 | PP5 counter 38
CCOC(=O)C1=C(C)OC2(O)c3ccccc3C(=O)C12O (configuration not stated)	PP5 inh 12.2, GASC-1 inh inconclusive | PP5 conf 40.6 | PP1 counter 3x inactive
CN(CC(=O)Nc1c(Cl)cccc1Cl)C(=O)Cn1[nH]c(=O)c2ccccc2c1=O	none
